Reference: ChEMBL document CHEMBL5331111, “Synthetic Biology Facilitates Semisynthetic Development of Type V Glycopeptide Antibiotics Targeting Vancomycin-Resistant Enterococcus” (J Med Chem, 2023)
Values after ≈ are worked out from the molar mass of the structure shown. Active and inactive are the calls of the source. No cut-off for these calls is given here.

Assays:
[1] = Hemolytic activity in human RBC incubated for 1 hr by absorbance based analysis; assay type: toxicity, cell-based, Erythrocyte; details: red blood cells (erythrocytes)
Summary of the method: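 Human K2-EDTA blood RBCs washed twice in 150 mM NaCl, resuspended in PBS pH 7.4, then diluted 1:50. Incubated with compound at 1% final DMSO for 1 h at 37 °C and pelleted at 500g for 5 min. Supernatant absorbance read at 540 nm. Controls were DMSO-only and a Triton X-100 dilution series (20% to 0.02%).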

[2] = Cytotoxicity against HEK293 cells assessed as inhibition of cell growth incubated for 48 hrs by Cell-Titer Glo reagent based analysis; assay type: toxicity; details: human
Summary of the method: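 HEK293 cells seeded at 7500 cells/well in DMEM with 10% FBS, 2 mM glutamine and pen/strep, and left 18 h at 37 °C under 5% CO2. Compound then added at 1% final DMSO and incubated 48 h. Viability read by CellTiter-Glo luminescence and normalized to DMSO-only wells. Curves fitted by 4PL constrained to 0–1.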

[3] = test system: Enterococcus faecalis; assay: Antibacterial activity against vancomycin-resistant Enterococcus faecalis ATCC 51299 assessed as inhibition of bacterial growth by Mueller-Hinton broth based assay; assay type: functional
[4] = test system: Mycolicibacterium smegmatis; assay: Antimycobacterial activity against Mycobacterium smegmatis MC2 155 assessed as inhibition of bacterial growth measured after 2 days by resazurin dye based analysis; assay type: functional; details: MC2 155, 48 h, time 2 day
Summary of the method: (§1)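 Strains grown in 7H9 broth with 0.2% glycerol, 10% OADC and 0.05% Tween-80. Inoculum was about 5 × 10^5 CFU/mL, checked by plating on 7H10/OADC agar to be 3–8 × 10^5. Read at 2 days for M. smegmatis and 7 days for M. tuberculosis H37Ra, M. bovis and M. avium. Resazurin 30 μg/mL was then added for one further day. Values are averages of at least two experiments.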

[5] = test system: Bacillus subtilis; assay: Antibacterial activity against Bacillus subtilis 168 assessed as reduction in bacterial growth by Mueller-Hinton broth based assay; assay type: functional
Summary of the method: (§2)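 Broth MIC by standard procedure in Mueller-Hinton broth, for both B. subtilis 168 and S. aureus ATCC 33591.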

[6] = test system: Enterococcus faecium; assay: Antibacterial activity against vancomycin-resistant Enterococcus faecium ATCC 700221 assessed as inhibition of bacterial growth by Mueller-Hinton broth based assay; assay type: functional
[7] = test system: Staphylococcus aureus; assay: Antibacterial activity against Staphylococcus aureus ATCC 33591 assessed as reduction in bacterial growth by Mueller-Hinton broth based assay; assay type: functional; summary of the method: as §2
[8] = Antimycobacterial activity against Mycobacterium avium subsp. avium ATCC 25291 assessed as inhibition of bacterial growth measured after 7 days by resazurin dye based analysis; assay type: functional; details: ATCC 25291, 168 h, time 7 day; summary of the method: as §1
[9] = test system: Mycobacterium tuberculosis; assay: Antimycobacterial activity against Mycobacterium tuberculosis H37Ra assessed as inhibition of bacterial growth measured after 7 days by resazurin dye based analysis; assay type: functional; details: 168 h, time 7 day; summary of the method: as §1
[10] = test system: Mycobacteroides abscessus; assay: Antimycobacterial activity against Mycobacterium abscessus ATCC 19977 assessed as inhibition of bacterial growth measured after 2 days by resazurin dye based analysis; assay type: functional; details: ATCC 19977, 48 h, time 2 day
Summary of the method: (§3)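 Cultured in 7H9 with 0.2% glycerol, 10% OADC and 0.05% Tween-80. Inoculum diluted to ~5 × 10^5 CFU/mL and confirmed at 3–8 × 10^5 by plating on 7H10 agar. Growth read at 2 days, then 30 μg/mL resazurin added for one more day. Values averaged from at least two experiments.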

[11] = test system: Mycolicibacterium fortuitum; assay: Antimycobacterial activity against Mycobacterium fortuitum ATCC 6891 assessed as inhibition of bacterial growth measured after 2 days by resazurin dye based analysis; assay type: functional; details: ATCC 6891, 48 h, time 2 day; summary of the method: as §3
[12] = test system: Enterococcus faecium; assay: Antibacterial activity against Vancomycin-resistant Enterococcus faecium ATCC 700221 infected in cyclophosphamide induced neutropenic thigh infection CD-1 mouse model assessed as increase in survival rate at 50 mg/kg, ip qid measured after 24 hrs post-infection; assay type: functional, organism-based
Summary of the method: (§4)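 Female CD-1 mice, 6–10 weeks old, made neutropenic with i.p. cyclophosphamide (150 mg/kg day 4, 100 mg/kg day 1). About 1 × 10^6 CFU of E. faecium ATCC 700221, grown in BHI with vancomycin, were injected into each thigh. Dosing was i.p. at 1, 3, 5 and 20 h post-infection, in PEG400/DMSO/H₂O (45/5/50) vehicle, with vehicle controls. Mice were euthanized at 24 h.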

[13] = test system: Enterococcus faecium; assay: Antibacterial activity against Vancomycin-resistant Enterococcus faecium ATCC 700221 infected in cyclophosphamide induced neutropenic thigh infection CD-1 mouse model assessed as reduction in weight loss at 50 mg/kg, ip qid measured after 24 hrs post-infection; assay type: functional, organism-based; summary of the method: as §4

SMILES | IC50 at 1 h [1] | IC50 at 48 h [2] | MIC [3] | MIC [4] | MIC [5] | MIC [6] | MIC [7] | MIC [8] | MIC [9] | MIC [10] | MIC [11] | Activity [12] | Activity [13]
CN1C(=O)[C@@H]2NC(=O)[C@@H]3NC(=O)[C@@H](c4ccc(O)cc4)NC(=O)[C@H](NC(=O)Cc4ccc(O)cc4)Cc4c[nH]c5cc(ccc45)-c4cc3cc(c4O)Oc3ccc(cc3)C[C@H]1C(=O)N[C@@H](C(=O)NCCC[N+](C)(C)C)c1ccc(O)c(c1)Oc1ccc2cc1 | > 256 µg/mL | > 256 µg/mL | 16 µg/mL | 0.5 µg/mL | 4 µg/mL | 4 µg/mL | > 128 µg/mL |  |  |  |  |  | 
CN1C(=O)[C@@H]2NC(=O)[C@@H]3NC(=O)[C@@H](c4ccc(O)cc4)NC(=O)[C@H](NC(=O)C(Nc4cc(O)cc(O)c4)c4ccc(O)cc4)Cc4c[nH]c5cc(ccc45)-c4cc3cc(c4O)Oc3ccc(cc3)C[C@H]1C(=O)N[C@@H](C(=O)O)c1ccc(O)c(c1)Oc1ccc2cc1 (stereo not given in full) |  |  | 4 µg/mL (≈ 3.25 µM) | > 128 µg/mL | 1 µg/mL (≈ 0.814 µM) | 16 µg/mL (≈ 13 µM) | 4 µg/mL (≈ 3.25 µM) |  |  |  |  |  | 
CN1C(=O)[C@@H](c2cc(Cl)c(O)c(Cl)c2)NC(=O)[C@@H]2NC(=O)[C@@H](c3cc(Cl)c(O)c(Cl)c3)NC(=O)[C@H](NC(=O)C(=O)c3cc(Cl)c(O)c(Cl)c3)Cc3c[nH]c4cc(ccc34)-c3cc2cc(c3O)Oc2ccc(cc2)C[C@H]1C(=O)N[C@@H](C(=O)O)c1ccc(O)cc1 [ISOCOMPLESTATIN] |  |  |  | > 128 µg/mL |  |  |  | > 64 µg/mL | > 64 µg/mL | > 128 µg/mL | > 128 µg/mL |  | 
CN1C(=O)[C@@H]2NC(=O)[C@@H]3NC(=O)[C@@H](c4ccc(O)cc4)NC(=O)[C@H](NC(=O)C(NC(=O)CCCCCN)c4ccc(O)cc4)Cc4c[nH]c5cc(ccc45)-c4cc3cc(c4O)Oc3ccc(cc3)C[C@H]1C(=O)N[C@@H](C(=O)O)c1ccc(O)c(c1)Oc1ccc2cc1 (stereo not given in full) | > 256 µg/mL | > 256 µg/mL |  |  |  |  | 8 µg/mL (≈ 6.48 µM) |  |  |  |  |  | 
CN1C(=O)[C@@H]2NC(=O)[C@@H]3NC(=O)[C@@H](c4ccc(O)cc4)NC(=O)[C@H](NC(=O)C(Nc4ccc(B(O)O)cc4)c4ccc(O)cc4)Cc4c[nH]c5cc(ccc45)-c4cc3cc(c4O)Oc3ccc(cc3)C[C@H]1C(=O)N[C@@H](C(=O)O)c1ccc(O)c(c1)Oc1ccc2cc1 (stereo not given in full) |  |  | 8 µg/mL (≈ 6.45 µM) | > 128 µg/mL | 1 µg/mL (≈ 0.806 µM) | 8 µg/mL (≈ 6.45 µM) | 8 µg/mL (≈ 6.45 µM) |  |  |  |  |  | 
CN1C(=O)[C@@H]2NC(=O)[C@@H]3NC(=O)[C@@H](c4ccc(O)cc4)NC(=O)[C@H](NC(=O)C(Nc4cc(Cl)cc(Cl)c4Cl)c4ccc(O)cc4)Cc4c[nH]c5cc(ccc45)-c4cc3cc(c4O)Oc3ccc(cc3)C[C@H]1C(=O)N[C@@H](C(=O)O)c1ccc(O)c(c1)Oc1ccc2cc1 (stereo not given in full) |  |  | 8 µg/mL (≈ 6.15 µM) | > 128 µg/mL | 4 µg/mL (≈ 3.08 µM) | 16 µg/mL (≈ 12.3 µM) | 4 µg/mL (≈ 3.08 µM) |  |  |  |  |  | 
CN1C(=O)[C@@H]2NC(=O)[C@@H]3NC(=O)[C@@H](c4ccc(O)cc4)NC(=O)[C@H](NC(=O)C(Nc4cc(C(F)(F)F)cc(C(F)(F)F)c4)c4ccc(O)cc4)Cc4c[nH]c5cc(ccc45)-c4cc3cc(c4O)Oc3ccc(cc3)C[C@H]1C(=O)N[C@@H](C(=O)O)c1ccc(O)c(c1)Oc1ccc2cc1 (stereo not given in full) |  |  | 8 µg/mL (≈ 6 µM) | > 128 µg/mL | 8 µg/mL (≈ 6 µM) | 8 µg/mL (≈ 6 µM) | 8 µg/mL (≈ 6 µM) |  |  |  |  |  | 
CC(=O)NC[C@H]1CN(c2ccc(N3CCOCC3)c(F)c2)C(=O)O1 |  |  |  |  |  |  |  |  |  |  |  | Active | Active
CN1C(=O)[C@@H]2NC(=O)[C@@H]3NC(=O)[C@@H](c4ccc(O)cc4)NC(=O)[C@H](NC(=O)C(Nc4ccsc4)c4ccc(O)cc4)Cc4c[nH]c5cc(ccc45)-c4cc3cc(c4O)Oc3ccc(cc3)C[C@H]1C(=O)N[C@@H](C(=O)O)c1ccc(O)c(c1)Oc1ccc2cc1 (stereo not given in full) |  |  | 4 µg/mL (≈ 3.32 µM) | > 128 µg/mL | 1 µg/mL (≈ 0.831 µM) | 8 µg/mL (≈ 6.65 µM) | 4 µg/mL (≈ 3.32 µM) |  |  |  |  |  | 
CN1C(=O)[C@@H]2NC(=O)[C@@H]3NC(=O)[C@@H](c4ccc(O)cc4)NC(=O)[C@H](NC(=O)C(Nc4cccc(O)c4O)c4ccc(O)cc4)Cc4c[nH]c5cc(ccc45)-c4cc3cc(c4O)Oc3ccc(cc3)C[C@H]1C(=O)N[C@@H](C(=O)O)c1ccc(O)c(c1)Oc1ccc2cc1 (stereo not given in full) |  |  | 8 µg/mL (≈ 6.51 µM) | > 128 µg/mL | 4 µg/mL (≈ 3.25 µM) | 16 µg/mL (≈ 13 µM) | 16 µg/mL (≈ 13 µM) |  |  |  |  |  | 
CN1C(=O)[C@@H]2NC(=O)[C@@H]3NC(=O)[C@@H](c4ccc(O)cc4)NC(=O)[C@H](NC(=O)C(Nc4ccc(F)cc4)c4ccc(O)cc4)Cc4c[nH]c5cc(ccc45)-c4cc3cc(c4O)Oc3ccc(cc3)C[C@H]1C(=O)N[C@@H](C(=O)O)c1ccc(O)c(c1)Oc1ccc2cc1 (stereo not given in full) |  |  | 8 µg/mL (≈ 6.58 µM) | > 128 µg/mL | 2 µg/mL (≈ 1.65 µM) | 8 µg/mL (≈ 6.58 µM) | 8 µg/mL (≈ 6.58 µM) |  |  |  |  |  | 
NNC(=O)c1ccncc1 [ISONIAZID] |  |  |  | 4 µg/mL (≈ 29.2 µM) |  |  |  | > 128 µg/mL | 0.063 µg/mL (≈ 0.459 µM) | > 128 µg/mL | 4 µg/mL (≈ 29.2 µM) |  | 
CCCCCCNC(C(=O)N[C@@H]1Cc2c[nH]c3cc(ccc23)-c2cc3cc(c2O)Oc2ccc(cc2)C[C@H]2C(=O)N[C@@H](C(=O)O)c4ccc(O)c(c4)Oc4ccc(cc4)[C@@H](NC(=O)[C@@H]3NC(=O)[C@@H](c3ccc(O)cc3)NC1=O)C(=O)N2C)c1ccc(O)cc1 (stereo not given in full) | > 256 µg/mL | > 256 µg/mL | 4 µg/mL (≈ 3.32 µM) |  |  | 4 µg/mL (≈ 3.32 µM) |  |  |  |  |  |  | 
CN1C(=O)[C@@H]2NC(=O)[C@@H]3NC(=O)[C@@H](c4ccc(O)cc4)NC(=O)[C@H](NC(=O)C(N)c4ccc(O)cc4)Cc4c[nH]c5cc(ccc45)-c4cc3cc(c4O)Oc3ccc(cc3)C[C@H]1C(=O)N[C@@H](C(=O)NCCCN)c1ccc(O)c(c1)Oc1ccc2cc1 (stereo not given in full) | > 256 µg/mL | > 256 µg/mL | 4 µg/mL (≈ 3.4 µM) |  |  | 1 µg/mL (≈ 0.849 µM) |  |  |  |  |  |  | 
CN1C(=O)[C@@H]2NC(=O)[C@@H]3NC(=O)[C@@H](c4ccc(O)cc4)NC(=O)[C@H](NC(=O)C(Nc4ccc(Br)cc4)c4ccc(O)cc4)Cc4c[nH]c5cc(ccc45)-c4cc3cc(c4O)Oc3ccc(cc3)C[C@H]1C(=O)N[C@@H](C(=O)O)c1ccc(O)c(c1)Oc1ccc2cc1 (stereo not given in full) |  |  | 8 µg/mL (≈ 6.27 µM) | > 128 µg/mL | 2 µg/mL (≈ 1.57 µM) | 8 µg/mL (≈ 6.27 µM) | 4 µg/mL (≈ 3.13 µM) |  |  |  |  |  | 
CN1C(=O)[C@@H]2NC(=O)[C@@H]3NC(=O)[C@@H](c4ccc(O)cc4)NC(=O)[C@H](NC(=O)C(Nc4cc(F)cc(F)c4F)c4ccc(O)cc4)Cc4c[nH]c5cc(ccc45)-c4cc3cc(c4O)Oc3ccc(cc3)C[C@H]1C(=O)N[C@@H](C(=O)O)c1ccc(O)c(c1)Oc1ccc2cc1 (stereo not given in full) |  |  | 8 µg/mL (≈ 6.39 µM) | > 128 µg/mL | 4 µg/mL (≈ 3.2 µM) | 4 µg/mL (≈ 3.2 µM) | 8 µg/mL (≈ 6.39 µM) |  |  |  |  |  | 
